# SENP6 block: SENP6 protease inhibition. inhibition, % at 10 µM. actives 1.8% (n = 330,000). Recombinant SENP6 catalytic domain, aminoluciferin luminescence. Q9GZR1;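 active means inhibition above about 50% at the single tested dose, limit read from the data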;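 further: plate controls were DMSO wells with enzyme for no effect and DMSO wells lacking enzyme for full effect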
# SENP1 inh: blocks the human SENP1 SUMO protease catalytic domain; Q9P0U3; recombinant SENP1 catalytic domain, CyPet-SUMO1-YPet FRET cleavage; inhibition, % at 10 µM; actives 0.21% (n = 360,000); AID 624204;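 active means inhibition at least 30% at 10 µM, raw YFP signal under a set limit, fluorescence ratio 0.5 to 1.5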;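 further: 0% = enzyme with DMSO and 100% = no enzyme wells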
#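 Assay system – human recombinant His6-tagged SENP1 catalytic domain enzyme · Input – SENP1 enzyme, 20 pM final · Buffer or medium – Tris pH 8 buffer plus EDTA, NaCl, BME, BSA, NP40, catalase · Schedule – 50 min reaction at room temperature · Technique – FRET read of cyan and yellow fluorescence · Control set – no-enzyme wells low, DMSO-plus-enzyme wells high control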
# SENP8 block-1: blocks human SENP8 cleavage of Nedd8 substrate; recombinant SENP8, Nedd8 substrate fluorescence; inhibition, % at 20 µM; Q96LD8; AID 602440; actives 0.64% (n = 360,000); in the data active means inhibition mostly above about 40%, no sharp cut-off; inactive means mostly below about 27%
# Target sequence (Q96LD8 whole entry, looked up): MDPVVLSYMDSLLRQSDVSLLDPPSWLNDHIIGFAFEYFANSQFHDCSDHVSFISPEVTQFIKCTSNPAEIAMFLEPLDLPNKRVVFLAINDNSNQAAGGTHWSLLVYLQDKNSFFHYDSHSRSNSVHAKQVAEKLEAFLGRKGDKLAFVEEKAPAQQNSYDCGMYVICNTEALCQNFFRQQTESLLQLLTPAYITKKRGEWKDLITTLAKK
# SENP7 inh: blocks the human protease SENP7 | recombinant SENP7, Z-RLRGG-aminoluciferin luminescence, 40 min | inhibition, % at 5 µM | actives 1.5% (n = 330,000);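 active means inhibition above about 50% at the single test dose, limit read from the data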;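 further: plate controls were DMSO with enzyme for no effect and no enzyme buffer wells for full effect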
# SENP8 block-2: blocks the human protease SENP8; AID 2540; inhibition, % at 10 µM; purified SENP8, Z-RLRGG-aminoluciferin cleavage, luminescence; actives 1.2% (n = 330,000); in the data active means inhibition above about 50%
# SENP8 inh conf: SENP8 (human) inhibition, single concentration confirmation; shares compounds with SENP8 block-1; purified SENP8, Nedd8-AMC/pro-Nedd8 cleavage fluorescence, 30 min; inhibition, % at 25 µM; actives 15% (n = 1,400); AID 624319; in the data active means inhibition mostly above about 39%, no sharp cut-off; inactive means mostly below about 34%
# The depositor's hits bear a star; . = no result given. An excerpt weighted towards active compounds, which were near 2.5% of everything screened.
SMILES,SENP6 block,SENP1 inh,SENP8 block-1,SENP7 inh,SENP8 block-2,SENP8 inh conf
CCOC(=O)[C@]12Cc3ccc4ccccc4c3[C@H]1N(Cc1ccccc1)C(=O)c1ccccc12,.,3,10,.,.,.
C=C1C(O)[C@@H]2O[C@]3(CC[C@H](/C=C/C(C)[C@@H]4CC(C)=CC5(O[C@H](C[C@@](C)(O)C(=O)O)CCC5O)O4)O3)CC[C@H]2O[C@@H]1C(O)CC(C)[C@H]1OC2(CCCCO2)CCC1C (stereo partly drawn),-7,.,.,-3,4,.
COc1cccc(N=Nc2c(O)[nH]c(=S)[nH]c2=O)c1,49,12,51*,29,24,22
O=C1NC(=O)C(CCc2ccncc2)(Cc2ccc3c(c2)OCO3)C(=O)N1CCc1ccccc1 (stereo not drawn),2,2,29*,12,1,13
C/C=C(\C)C(=O)OC1C(C)=C2C(C1OC(=O)CCCCC)C(C)(OC(C)=O)CC(OC(=O)CCC)C1(O)C2OC(=O)C1(C)O (stereo not drawn),-14,.,.,-6,1,.
C=CCOC(=O)c1ccccc1N,-11,0,-420,3,-18,.
CN1CCN(c2cc(N3CCCC3)c([N+](=O)[O-])cc2F)CC1,-13,2,45*,3,-1,16
O=c1[nH]c(=S)[nH]c(O)c1N=Nc1cc(S(=O)(=O)Nc2ccc(Cl)cc2)ccc1Cl,17,5,41*,-2,6,11
Cc1ccc(NC(=O)[C@@H](NC(=O)N2C[C@H]3C[C@@H](C2)c2cccc(=O)n2C3)C(C)C)cc1,-11,2,56*,-7,1,17
CN1C2CCC1CC(=NO)C2,2,2,48*,-1,-5,25
C=CCc1cc(OC)c2c(c1)OCO2,-4,0,22,-3,4,.
C=CC12CN(C)C3C4COC(CC41)C1(C(=O)Nc4ccccc41)C32 (stereo not drawn),.,-2,41*,.,.,3
Nc1c(C(=O)NCCN2CCOCC2)c2nc3ccccc3nc2n1Cc1ccccc1,25,-30,-425,6,0,.
O=[N+]([O-])c1cccc(CN2CCN(Cc3ccc(Br)cc3)CC2)c1,-5,2,14,-3,-1,.
O=[N+]([O-])c1cc(F)c(N2CCCCC2)cc1Br,0,2,40*,0,-4,5
CCOc1ccc(NC(=O)N2C[C@H]3C[C@@H](C2)c2cccc(=O)n2C3)cc1,0,3,42*,-3,-1,9
COC1C(OC(=O)c2ccc(C)[nH]2)C(O)C(Oc2ccc3c(O)c(NC(=O)c4ccc(O)c(CC=C(C)C)c4)c(=O)oc3c2Cl)OC1(C)C (stereo not drawn),24,2,40*,-4,23,0
C=CC1CN2CCC1CC2c1[nH]c2ccccc2c1CCO (stereo not drawn),5,-1,9,-3,-4,.
CC(=O)OC1C(O)C2=C3C4(C)C1C(C)(C)C(=O)CC4C3(O)C(OC(C)=O)C1(CC1C)C2=O (stereo not drawn),.,-2,8,.,.,.
c1coc(CN2Cc3ccccc3-n3nncc3C2)c1,.,1,11,.,.,.
C[C@]12C[C@H](O)[C@@H](O)CC1=CCC1C2CC[C@@]2(C)C1CC[C@@H]2O (stereo partly drawn),-20,2,12,10,-1,.
COC(=O)C1=C(c2ccccc2OCc2ccccc2)C[C@@H]2CC[C@H]1N2C(=O)NCc1cccc(C(F)(F)F)c1,4,0,3,1,10,.
O=C(CCC(=O)N1C[C@H]2C[C@@H](C1)c1cccc(=O)n1C2)NCc1cccc(C(F)(F)F)c1,-3,1,50*,-5,0,6
CC/C(=N\Nc1ccccc1)c1c(O)n(-c2ccc(OC)cc2)c(=O)[nH]c1=O,-4,2,10,-10,-10,.
CCCCCc1nc2c(c(=O)c3ccccc3n2C)c(=O)n1C1CCCCCC1,-1,-14,12,0,-7,.
O=c1ccc2c(O)c3ccoc3cc2o1,-1,-1,48*,-10,-15,4
Oc1cccc2nc3ccccc3nc12,1,0,22*,14,-13,17

# Screening results from PubChem BioAssay.
